# The list is not random: actives were taken first. Their share in the collection is about 3.8%.
# ARNT-TACC3 inh: disrupts binding between human ARNT and TACC3; AlphaScreen His-ARNT PAS-B/GST-TACC3 binding, luminescence; TACC3 fragment carries E629A point mutation; inhibition, % at 9.99 µM; 390,000 tested, 0.66% active;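 active = mean inhibition of replicates at least 50% and at least half of replicates each reaching 50%; inconclusive = half or more replicates reach 50% but mean below 50%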
# FN deposit inh: fibronectin deposition inhibition | AH1F fibroblasts, Alexa488-fibronectin deposition fluorescence, overnight | inhibition, % at 12.6 µM | 350,000 tested, 0.086% active;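 active = mean inhibition across replicates of 30% or more, regardless of how many single replicates reach that level; inconclusive = mean under 30% yet at least half of replicates reach 30%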
#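 Material – AH1F fibroblast monolayer, labelled fibronectin deposition · Reagent – labelled fibronectin 24 nM · Timing – 1 h adhesion, overnight exposure · Measured by – fluorescence at 485 nm excitation, 525 nm emission · Read-out – inhibition of fibronectin deposition signal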
# DENV2 CPE rescue: inhibitors of DENV2 cytopathic effect; 350,000 tested, 1.7% active; DENV2-infected cells, cytopathic effect rescue, plate reader; CPE inhibition, % at 9.99 µM; AID 651640; in the data active = CPE inhibition above about 20%, passing the limit was not always enough; inconclusive = no clear call, values can overlap the other calls; tested in BHK-21 cells
# FGF22 binding: binders of recombinant human FGF22 by thermal shift | SYPRO orange fluorescence; percent of sucrose octasulfate shift, DMSO zero | Q9HCT0 | activity (Tm shift, normalised), % at 9.99 µM | 340,000 tested, 1.5% active | AID 651658;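 active = mean Tm shift, scaled 0 neutral to 100 positive control, at about 1.3% or above, every replicate too, limit read from the data; inconclusive = no clear call, values can overlap the other calls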
# Target sequence (Q9HCT0 whole entry, looked up): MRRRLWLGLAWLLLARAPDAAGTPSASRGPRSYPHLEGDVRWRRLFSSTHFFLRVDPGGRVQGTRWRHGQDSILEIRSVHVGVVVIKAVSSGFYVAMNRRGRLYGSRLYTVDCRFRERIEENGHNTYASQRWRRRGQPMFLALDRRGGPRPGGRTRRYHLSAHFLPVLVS
# XiGFP reactiv: X-chromosome reactivation activator. activation, % at 7.58 µM. 360,000 tested, 0.055% active. AID 743238. XiGFP mouse fibroblasts, % GFP-positive cells imaging, 3 d; cells co-treated with 5-aza-dC sensitizer; scaled so ellipticine positive control = 100%;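 active = mean normalized replicate activation at least 10% and every replicate at or above 10%; inconclusive = only one of the two criteria met; inactive = mean below 10% and not all replicates reach 10%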
#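 System: 68-5-11 XiGFP fibroblast line; Timing: 3 days compound exposure; Compound dosing: one concentration, pinned; Benchmarks: positive control ellipticine, 6 µM final; Buffer or medium: DMEM containing 5-aza-dC.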
# SIRT5 inh: sirtuin-5 (human) deacylase inhibition; Q9NXA8; Purified SirT5, succinyl-peptide AMC, trypsin-coupled fluorescence; inhibition, % at 15 µM; 330,000 tested, 1.1% active; AID 652115; in the data active = inhibition above about 15%; inconclusive = no clear call, values can overlap the other calls
# Target sequence (Q9NXA8 whole entry, looked up): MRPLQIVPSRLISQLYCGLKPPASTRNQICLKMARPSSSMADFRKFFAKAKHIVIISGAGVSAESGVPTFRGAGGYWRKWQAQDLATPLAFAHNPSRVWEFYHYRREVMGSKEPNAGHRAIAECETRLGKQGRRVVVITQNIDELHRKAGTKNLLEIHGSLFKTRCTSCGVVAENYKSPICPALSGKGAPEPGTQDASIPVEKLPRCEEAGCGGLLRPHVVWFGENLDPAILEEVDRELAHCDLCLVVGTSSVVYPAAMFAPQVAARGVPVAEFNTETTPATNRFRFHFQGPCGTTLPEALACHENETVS
# Hits are given with their value; 0 = inactive; ? = inconclusive; - = no result shown; + = active, no number; ! = a repeat was not active.
SMILES,ARNT-TACC3 inh,FN deposit inh,DENV2 CPE rescue,FGF22 binding,XiGFP reactiv,SIRT5 inh
O=C(Nc1ccc(F)cc1)N1CCCCN2[C@@H](CO)[C@@H](c3ccc(C#Cc4ccccn4)cc3)[C@@H]2C1,0,-,0,0,0,0
C[C@H](CO)N1C[C@H](C)[C@@H](CN(C)Cc2cccnc2)Oc2cc(C#CC3CCCC3)ccc2S1(=O)=O,0,0,0,0,0,15
CN(C)CC(=O)N1[C@@H](C#N)[C@H](c2ccc(C#CC3CCCC3)cc2)[C@@H]1CO,0,0,22.8,0,0,0
C[C@@H]1CN([C@@H](C)CO)C(=O)c2cc(NS(=O)(=O)c3cn(C)cn3)ccc2O[C@@H]1CN(C)S(=O)(=O)c1cn(C)cn1,-,-,-,-,0,-
O=C(Nc1ccc2c(c1)OCO2)c1ccc(S(=O)(=O)N2CCCC2)cc1,0,0,0,44.9,0,0
CCN=c1scc(-c2ccco2)n1/N=C/c1ccc(O)cc1,0,0,-,-,-,-
Nc1nccc(-c2cccs2)n1,0,-,0,43.4,0,0
C[C@H](CO)N1C[C@H](C)[C@H](CN(C)C(=O)CCC(F)(F)F)OCCCC[C@H](C)Oc2ccc(NC(=O)c3ccccc3)cc2C1=O,0,0,21.0,0,0,0
C[C@@H]1CCCCO[C@@H](CN(C)Cc2ccc(C(=O)O)cc2)[C@@H](C)CN([C@H](C)CO)C(=O)c2cc(NC(=O)C3CCCCC3)ccc2O1,0,-,?,0,0,0
C[C@H]1CN([C@@H](C)CO)C(=O)c2cccc(NS(=O)(=O)c3ccc(Cl)cc3)c2O[C@@H]1CN(C)Cc1ccc(C(=O)Nc2ccccc2N)cc1,-,0,21,0,0,0
O=C(CSc1n[nH]c(-c2ccco2)n1)Nc1ccc(Br)cc1,0,-,30,0,0,0
C[C@@H]1CN([C@H](C)CO)C(=O)c2cc(NC(=O)Nc3cccc4ccccc34)ccc2O[C@H]1CN(C)Cc1ccncc1,-,-,?,0,0,0
C[C@H](CO)N1C[C@H](C)[C@H](CN(C)C(=O)Nc2ccc(F)cc2)Oc2ccc(NS(C)(=O)=O)cc2CC1=O,0,0,0,0,0,0
Nc1ccn([C@H]2CS[C@@H](CO)O2)c(=O)n1,-,-,27,0,-,-
C=C1C(=O)C23CCC4C(C)(C(=O)OC)CCCC4(C)C2CCC1(O)C3 (stereo not given),0,36.9,0,0,0,-
C[C@@H]1CN([C@@H](C)CO)C(=O)c2cc(NC(=O)Cc3cn(C)c4ccccc34)ccc2O[C@@H]1CN(C)CC1CCCCC1,0,-,0,0,0,0
C[C@@H]1CN([C@H](C)CO)C(=O)c2cc(NS(=O)(=O)c3cn(C)cn3)ccc2O[C@H]1CN(C)Cc1ccccc1,0,-,20.8,0,0,0
C[C@@H]1CCCCO[C@H](CN(C)C(=O)Nc2ccc(C(F)(F)F)cc2)[C@@H](C)CN([C@H](C)CO)C(=O)c2cc(NC(=O)c3ccncc3)ccc2O1,0,0,21.0!,0,0,0
O=C(Nc1ccc(N2CCCC2)cc1)C(Cl)c1ccccc1 (stereo not given),+,-,-,-,-,-
O=C(COC(=O)c1cccnc1)Nc1ccc2c(c1)OCO2,0,0,0,43,0,0
COc1ccc(S(=O)(=O)N(CC(C)C)CC(C)C)c2cccnc12,0,0,57.1,0,0,0
O=C(CSc1ccc(Cl)cc1)NCc1ccncc1,0,0,0,43,0,0
O=C(Cc1ccccn1)NCC[C@H]1CC[C@H](NS(=O)(=O)c2ccccc2)[C@H](CO)O1,0,-,0,0,0,15.6
COC(=O)c1cccc(/C=N/NC(N)=S)c1O,67,0,0,0,0,0
Cc1ccc(NC(=S)/N=C(\N)Nc2nc(C)c3cc(C)c(C)cc3n2)cc1C,0,0,0,43,0,0
SMILES,ARNT-TACC3 inh,FN deposit inh,DENV2 CPE rescue,FGF22 binding,XiGFP reactiv,SIRT5 inh
O=C(OCc1ccccc1)N1CCC2CC1c1cc(-c3ccc(F)cc3)ccc12 (stereo not given),0,0,0,0,0,0
COc1ccc(S(=O)(=O)Nc2ccc3c(c2)CC(=O)N([C@H](C)CO)C[C@H](C)[C@H](CN(C)C(=O)Nc2ccc(F)cc2)O3)cc1,0,-,0,0,0,-
O=C(Oc1ccccc1)N1CCCC1,0,0,0,0,0,0
COCC(=O)Nc1ccc2c(c1)C(=O)N(C)C[C@H](OC)[C@H](C)CN(C(=O)COC)[C@H](C)CO2,0,0,24,0,0,0
C[C@@H]1CN([C@H](C)CO)C(=O)Cc2cc(NC(=O)Cc3ccccc3)ccc2O[C@H]1CN(C)C(=O)Nc1ccc(C(F)(F)F)cc1,0,-,0,0,0,0
COC1(OC)N=C(N)C2(C#N)C(c3ccccc3)NC(C)=CC12C#N (stereo not given),57,-,-,-,-,-
c1ccc(SCc2nc(-c3ccncc3)n[nH]2)nc1,0,0,?,-,0,0
C[C@@H]1CN([C@@H](C)CO)C(=O)c2ccccc2-c2ccccc2CO[C@@H]1CN(C)C,0,0,0,0,0,0
CN1CCN(C(=O)c2cc(Oc3c(F)c(F)c(F)c(F)c3F)cc(C(=O)N3CCN(C)CC3)c2)CC1,0,0,0,43.8,0,0
O=C(NNC(=O)C12CC3CC(CC(C3)C1)C2)c1ccccn1,75.1,0,0,0,0,0
CO[C@H]1CN(C)C(=O)c2ccc(NC(=O)C3CC3)cc2OC[C@@H](C)N(CC2CC2)C[C@H]1C,0,0,0,0,0,-
C[C@@H]1CN([C@H](C)CO)C(=O)c2cccc(NC(=O)Nc3ccc(C(F)(F)F)cc3)c2O[C@@H]1CN(C)Cc1ccc(-c2ccccc2)cc1,0,-,?,0,0,102.7
C[C@@H]1CCCCO[C@@H](CN(C)C(=O)C2CCCCC2)[C@H](C)CN([C@@H](C)CO)C(=O)c2cc(NC(=O)NC3CCCCC3)ccc2O1,0,-,0,0,-,0
Cc1sc(NC(=O)CS(=O)(=O)c2ccccc2)c(C(N)=O)c1C,-,0,0,8.3,0,0
CCOc1cc(/C=N/NC(=O)c2cccnc2)cc(Br)c1OCC(N)=O,0,0,0,44,0,0
C[C@@H]1CN([C@H](C)CO)C(=O)c2cc(NS(C)(=O)=O)ccc2O[C@H]1CN(C)Cc1ccc(Oc2ccccc2)cc1,0,0,0,0,0,0
COCCNC(=O)Cc1ccc(Br)cc1,0,0,-,-,-,-
COC(=O)CC1=C(c2ccc([N+](=O)[O-])cc2)CCC1=O,0,0,?,0,0,15.6
C[C@@H]1CN(C)C(=O)Cc2cc(N(C)C)ccc2O[C@@H]1CN(C)C(=O)OC(C)(C)C,-,0,-,-,0,-
COCCCN1C(=O)C(CC(=O)NC(c2ccccc2)c2ccccc2)CC(C(=O)N2CCOCC2)=C1C (stereo not given),-,0,0,0,0,29
O=C(NCC1CC1)[C@@H]1[C@@H](CO)[C@@H]2Cn3c(cccc3=O)[C@@H]2N1Cc1cncnc1,0,-,0,0,0,0
COc1cc2cc(CCCOC(=O)CCCC(=O)O)oc(=O)c2cc1OC,0,0,38,0,0,-
